Experiment [1] deals with Rattus norvegicus. Briefly: In vivo triglyceride lowering activity, dosed at 0.01 % of the diet. The experiment is classed as functional. The procedure, abridged:
(§1)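 Male CFE or CD-1 Sprague-Dawley rats, 140-150 g; 8 per control group, 4 per test group. Compound mixed into ground chow (w/w) via MeOH-CHCl3 (1:3) solution, solvent evaporated; controls got solvent-treated chow. Fed ad libitum 5 days, food intake monitored, killed fed and bled. Serum sterols and triglycerides by adapted autoanalyzer methods; mean percent of control, Student's t test.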

The target in experiment [2] is T1, Sterol O-acyltransferase 1 (Rattus norvegicus) (UniProt O70536).
T1 sequence (whole entry): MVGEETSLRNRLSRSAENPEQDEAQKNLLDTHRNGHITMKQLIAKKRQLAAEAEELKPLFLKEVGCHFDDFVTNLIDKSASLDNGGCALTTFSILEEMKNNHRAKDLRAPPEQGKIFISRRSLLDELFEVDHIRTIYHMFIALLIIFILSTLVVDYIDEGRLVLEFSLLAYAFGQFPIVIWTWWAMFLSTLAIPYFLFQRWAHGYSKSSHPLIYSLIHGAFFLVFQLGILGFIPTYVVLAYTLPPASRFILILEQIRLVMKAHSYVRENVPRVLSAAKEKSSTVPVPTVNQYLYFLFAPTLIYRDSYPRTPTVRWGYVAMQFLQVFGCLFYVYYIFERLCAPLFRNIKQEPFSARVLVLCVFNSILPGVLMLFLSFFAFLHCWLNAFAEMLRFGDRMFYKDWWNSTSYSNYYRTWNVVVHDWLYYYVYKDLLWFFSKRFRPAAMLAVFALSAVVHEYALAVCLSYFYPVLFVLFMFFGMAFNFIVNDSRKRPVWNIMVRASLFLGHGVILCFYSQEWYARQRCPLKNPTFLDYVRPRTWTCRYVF
The experiment is described as follows: In vitro inhibitory activity against acyl coenzyme A:cholesterol acyltransferase (ACAT). As to conditions: concentration not given here. Set-up: concentration or dose not given beside the values. The procedure, abridged: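 ACAT enzyme from rat adrenal homogenate in 0.2 M KH2PO4 buffer pH 7.4, 1000g 15 min 5 °C supernatant (microsomal fraction). Supernatant + BSA (50 mg/mL) + compound at final 5.2 μg/mL + buffer preincubated 10 min 37 °C; [14C]oleoyl-CoA (0.4 μCi) added, 30 min 37 °C. Lipids extracted, TLC; cholesteryl ester zone counted. Mean % inhibition vs no-compound control; Student's t test.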

Experiment [3] concerns Rattus norvegicus. The experiment is described as follows: In vivo Triglyceride lowering activity at dose as 0.03 % of the diet. The experiment is classed as functional. A digest of the protocol:
as §1

Experiment [4] deals with Rattus norvegicus. Briefly: In vivo Sterol lowering activity at dose as 0.03 % of the diet. The experiment is classed as functional. A digest of the protocol: as §1
Experiment [5] deals with Rattus norvegicus. Briefly: In vivo Sterol lowering activity at dose as 0.01 % of the diet. The experiment is classed as functional. A digest of the protocol:
as §1

Experiment [6] deals with Rattus norvegicus. Briefly: In vivo Sterol lowering activity at dose as 0.10 % of the diet. The experiment is classed as functional. A digest of the protocol: as §1
Experiment [7] concerns Rattus norvegicus. Briefly: In vivo triglyceride lowering activity, dosed at 0.10 % of the diet. The experiment is classed as functional. The procedure, abridged:
as §1

In experiment [8] the test system is Rattus norvegicus. Briefly: In vivo triglyceride lowering activity, dosed at 0.03 % of the diet. The experiment is classed as functional. The procedure, abridged:
as §1

In experiment [9] the test system is Rattus norvegicus. Briefly: In vivo Triglyceride lowering activity at dose as 0.01 % of the diet. The experiment is classed as functional. A digest of the protocol: as §1
Experiment [10] has as its system Rattus norvegicus. Briefly: In vivo sterol lowering activity dosed at 0.10 % of the diet. The experiment is classed as functional. The procedure, abridged:
as §1

Experiment [11] concerns Rattus norvegicus. Briefly: In vivo triglyceride lowering activity dosed at 0.10 % of the diet. The experiment is classed as functional. A digest of the protocol:
as §1

The subject of experiment [12] is Rattus norvegicus. Briefly: In vivo Sterol lowering activity at dose as 0.05 % of the diet. The experiment is classed as functional. A digest of the protocol:
as §1

The test system of experiment [13] is Rattus norvegicus. The experiment is described as follows: In vivo Sterol lowering activity at dose as 0.025 % of the diet. The experiment is classed as functional. A digest of the protocol:
as §1

Experiment [14] has as its system Rattus norvegicus. Briefly: In vivo triglyceride lowering activity dosed at 0.05 % of the diet. The experiment is classed as functional. The procedure, abridged:
as §1

“And” between values parts separate entries of the source, which are not always exact repeats. Equal values may be shown once.

`Cc1ccc(CCC(=O)Nc2ccc(C(=O)O)cc2)cc1`: the Diet in the experiment with Rattus norvegicus [1] is on record as 75%; in the experiment with Rattus norvegicus [3] it was 97%; in the experiment with Rattus norvegicus [4], 83%; in the experiment on Rattus norvegicus [7] it was 70%. In addition, the inhibition (usually the change of the read-out against control, counted positive when it falls) in [2] is 0%. The “serum sterol, percent of control” value in the experiment on Rattus norvegicus [5] came out at 94%; in the experiment with Rattus norvegicus [6], 91%.

Regarding `CCOC(=O)c1ccc(NCCCc2cccc(Br)c2)cc1`, the Diet with Rattus norvegicus [1] is 74%; in the experiment on Rattus norvegicus [4] it was 84%; with Rattus norvegicus [7] it was 63%. In addition, the “serum triglycerides, percent of control” value in the experiment on Rattus norvegicus [8] is listed as 60%. Moreover, in experiment [2], the inhibition is 50%. Moreover, the “serum sterol, percent of control” value in the experiment on Rattus norvegicus [5] is reported as 84%; in the experiment with Rattus norvegicus [6], 94%.

Consider `O=C(O)c1ccc(NCCCCCCc2cccs2)cc1`, for which the “serum triglycerides, percent of control” value with Rattus norvegicus [8] was 63%; with Rattus norvegicus [11], 57%. The results for the Diet in the experiment with Rattus norvegicus [9] and in the experiment on Rattus norvegicus [4] were 58% and 83%, respectively. For the same molecule, the inhibition in experiment [2] was found to be 31%. In addition, the entries for the “serum sterol, percent of control” value in the experiment on Rattus norvegicus [10] and in the experiment with Rattus norvegicus [5] were 76% and 90%, respectively.

With `O=C(O)c1ccc(NCc2ccc(Cl)cc2)cc1`, the Diet is listed as 98% with Rattus norvegicus [1], 72% in the experiment on Rattus norvegicus [3] and 80% in the experiment with Rattus norvegicus [4]. For the same molecule, the “serum sterol, percent of control” value is given as 71% with Rattus norvegicus [10] and 89% in the experiment on Rattus norvegicus [5]. In the experiment with Rattus norvegicus [11], the “serum triglycerides, percent of control” value was 52%.

On to `O=C([O-])c1ccc(NCc2ccc(Cl)cc2)cc1.[Na+]`, for which the Diet in the experiment on Rattus norvegicus [1] is 70%; with Rattus norvegicus [4] it was 90%. Further, the “serum triglycerides, percent of control” value in the experiment on Rattus norvegicus [8] is listed as 61%; with Rattus norvegicus [11] it was 67%. Besides, the “serum sterol, percent of control” value is on record as 91% in the experiment on Rattus norvegicus [5] and 83% in the experiment on Rattus norvegicus [6].

`CCCCCCCCC/C=C/CCCNc1ccc(C(=O)OCC)cc1`: the “serum triglycerides, percent of control” value was 75% with Rattus norvegicus [8] and 79% with Rattus norvegicus [11]. In addition, the figures for the Diet in the experiment on Rattus norvegicus [9], with Rattus norvegicus [12] and with Rattus norvegicus [13] were 78%, under 85% and under 88%, respectively. For the same molecule, the inhibition in [2] is under 51%. Also, the “serum sterol, percent of control” value in the experiment with Rattus norvegicus [10] was under 83%.

As to `O=C(OCC(O)CO)c1ccc(NCCCc2ccc(Cl)cc2)cc1` (configuration not stated), the Diet came out at 78% with Rattus norvegicus [1], 63% with Rattus norvegicus [3] and 88% in the experiment on Rattus norvegicus [4]. In addition, in [2], the inhibition is 17%. Besides, the entries for the “serum sterol, percent of control” value in the experiment with Rattus norvegicus [10] and in the experiment with Rattus norvegicus [5] were 81% and 97%, respectively. Moreover, the “serum triglycerides, percent of control” value in the experiment with Rattus norvegicus [11] stood at 57%.

As for `CCCCCCCCCCCCNc1ccc(C(=O)O)cc1`, the “serum triglycerides, percent of control” value is under 40% in the experiment with Rattus norvegicus [8] and under 32% with Rattus norvegicus [11]. In addition, the Diet is under 51% in the experiment on Rattus norvegicus [9], under 80% with Rattus norvegicus [12] and under 86% with Rattus norvegicus [13]. The “serum sterol, percent of control” value with Rattus norvegicus [10] is recorded as under 89%.

With `CCCCCCNc1ccc(C(=O)OCC)cc1`, the Diet is 76% and 73% with Rattus norvegicus [14]; 80% with Rattus norvegicus [12]; 86% in the experiment with Rattus norvegicus [7]; 79% in the experiment with Rattus norvegicus [13]. In addition, the “serum sterol, percent of control” value in the experiment on Rattus norvegicus [6] turned out to be 87%.

`O=C(O)c1ccc(NCCCc2ccc(F)cc2)cc1`: the Diet with Rattus norvegicus [1] is given as 94%; with Rattus norvegicus [3], 90%; in the experiment on Rattus norvegicus [4], 82%. For the same molecule, in experiment [2], the inhibition is 16%. In addition, in the experiment on Rattus norvegicus [11], the “serum triglycerides, percent of control” value stood at 61%. Besides, the figures for the “serum sterol, percent of control” value in the experiment on Rattus norvegicus [5] and in the experiment on Rattus norvegicus [6] were 83% and 82%, respectively.

Turning to `CCOC(=O)c1ccc(NCCCc2ccc([N+](=O)[O-])cc2)cc1`, the Diet with Rattus norvegicus [1] came out at 81%; in the experiment on Rattus norvegicus [3], 84%; with Rattus norvegicus [4] it was 81%; in the experiment with Rattus norvegicus [7] it was 73%. Moreover, in [2], the inhibition amounted to 19%. For the same molecule, the “serum sterol, percent of control” value in the experiment on Rattus norvegicus [10] and in the experiment with Rattus norvegicus [5] was 85% each time.
